Measured values from paper PMC7993274 (Clinical and Translational Science, 2020).

Legend:
[1] = Urinary PK, MAD period day 10; format: in vivo, human; settings: day 10, across all doses
In short: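 During the MAD period, urine was collected on day −1 (0–24 h) and day 10 (0–12 h and 12–24 h), with LLOQ 1 ng/mL. Renal clearance and unchanged drug recovered in urine were summarized descriptively as geometric mean (CV), by dose group and for the Japanese 400 mg q.d. cohort.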

[2] = rats, preclinical studies; cited from earlier work
[3] = system: MATE1; settings: cited from earlier work
[4] = system: CYP3A4; assay: 6‐beta‐hydroxycortisol/cortisol ratio; format: in vivo, human; settings: participants receiving PF‐06826647
[5] = system: OCT2; settings: cited from earlier work

dose recovered unchanged in urine [1]: < 1.5%
6‐beta‐hydroxycortisol/cortisol ratio [4]: no clinically meaningful alteration
Structure (SMILES): Cn1cc(-c2cn3nccc3c(-c3cnn([C@]4(CC#N)C[C@@H](C#N)C4)c3)n2)cn1 [PF‐06826647]
drug clearance via renal and biliary excretion [2]: limited drug clearance via renal and biliary excretion
inhibition of transporter protein MATE1 [3]: minimal inhibition
inhibition of transporter protein OCT2 [5]: minimal inhibition
